Published values pooled from the literature.
Compare with care: the assays were run in different laboratories.
AVPR2: Vasopressin V2 receptor (AVPR2, Homo sapiens, UniProt P30518)
Palmitoyl-protein thioesterase 1: Palmitoyl-protein thioesterase 1 (Homo sapiens, UniProt P50897)
APC: Adenomatous polyposis coli protein (APC, Homo sapiens, UniProt P25054)
CSNK1A1/CRBN: Cereblon/Casein kinase I alpha (CSNK1A1/CRBN, Homo sapiens, UniProt P48729+Q96SW2)
HTR1E: 5-hydroxytryptamine receptor 1E (HTR1E, Homo sapiens, UniProt P28566)

Compound	target	effect on	mode	method	measurement	result
CC1=NN(/C(=N/c2nnc(C)s2)Nc2ccc(C)c(C)c2)C(c2cccnc2)S1 (stereo not drawn)	AVPR2	cAMP	positive allosteric modulator	–	EC50	> 50 µM
[H]/N=C(\N/C(=N/[H])Nc1ccc(Cl)cc1)NC(C)C	Palmitoyl-protein thioesterase 1	binding	–	MST	Kd	808 nM
CC(C)C[C@H](NC(=O)[C@H](CC1CC1)NC(=O)[C@H](CCC(=O)O)NC(=O)c1ccncn1)C(=O)NC1CC1c1ccccc1 (stereo partly drawn)	APC	binding	–	SPR	Kd	32000 nM
CC1=NN(/C(=N/c2nnc(C)s2)Nc2ccc(C)c(C)c2)C(c2ccc(F)cc2)S1 (stereo not drawn)	AVPR2	cAMP	positive allosteric modulator	–	EC50	> 50 µM
Cc1ccc(CNc2cccc3c2CN(C)N(C2CCC(=O)NC2=O)C3=O)cc1 (stereo not drawn)	CSNK1A1/CRBN	protein level	degrader	luciferase	DC50	970 nM
Cc1ccc(N/C(=N\c2nnc(C(C)(C)C)s2)N2N=C(C(C)(C)C)SC2c2cc(F)c(F)c(F)c2)cc1C (stereo not drawn)	AVPR2	cAMP	positive allosteric modulator	–	EC50	> 50 µM
CO[C@H]1C[C@@H]2CC[C@@H](C)[C@@](O)(O2)C(=O)C(=O)N2CCCC[C@H]2C(=O)O[C@H]([C@H](C)C[C@@H]2CC[C@@H](OC(=O)C(C)(CO)CO)[C@H](OC)C2)CC(=O)[C@H](C)/C=C(\C)[C@@H](O)[C@@H](OC)C(=O)[C@H](C)C[C@H](C)/C=C/C=C/C=C/1C	Ferroptosis suppressor protein 1 (AIFM2, Homo sapiens, UniProt Q9BRQ8)	binding	–	ITC	Kd	~5280 nM
CC1=NN(/C(=N\c2ccccc2C)Nc2nnc(C)s2)C(c2ccc(C)cc2)S1 (stereo not drawn)	AVPR2	cAMP	positive allosteric modulator	–	EC50	20.8 µM
NC(=O)N[C@@H](CCC(=O)O)C(=O)O	Palmitoyl-protein thioesterase 1	binding	–	MST	Kd	1270 nM
CC1=NN(/C(=N/c2nnc(C)s2)Nc2ccc(C)c(C)c2)C(c2ccc(-c3ccccc3C(F)(F)F)cc2)S1 (stereo not drawn)	AVPR2	cAMP	positive allosteric modulator	–	EC50	36 µM
CC(C)=CCNc1ncnc2c1ncn2[C@@H]1O[C@H](CO)[C@@H](O)[C@H]1O	Adenosine receptor A3 (ADORA3, Homo sapiens, UniProt P0DMS8, L264F)	G protein activation	agonist	–	EC50	3.4 µM
CSc1nccc(C(=O)N[C@@H](CCC(=O)O)C(=O)N[C@@H](Cc2ccc3ccccc3c2)C(=O)N[C@@H](CC(C)C)C(=O)NC2CC2c2ccccc2)n1 (stereo partly drawn)	APC	binding	–	SPR	Kd	620 nM
CC1=NN(/C(=N/c2nnc(C)s2)Nc2ccc(C)c(C)c2)C(c2cc(F)c(F)c(F)c2F)S1 (stereo not drawn)	AVPR2	cAMP	positive allosteric modulator	–	EC50	> 50 µM
CN1CCC(=C2c3ccccc3C=Cc3ccccc32)CC1	HTR1E	G protein activation	agonist	BRET	EC50	2.04 µM
CN1Cc2c(N)cccc2C(=O)N1C1CCC(=O)NC1=O (stereo not drawn)	CSNK1A1/CRBN	protein level	degrader	luciferase	DC50	> 10000 nM
C=C[C@H]1C[N@@]2CC[C@H]1C[C@H]2[C@H](O)c1ccnc2ccc(OC)cc12	Palmitoyl-protein thioesterase 1	binding	–	MST	Kd	256 nM
Cc1ccc(Sc2ccccc2N2CCNCC2)c(C)c1	HTR1E	G protein activation	agonist	BRET	EC50	1.96 µM

Compound	target	effect on	mode	method	measurement	result
Nc1nnc(-c2ccccc2O)cc1N1CCN(Cc2ccc(OCCOCCNc3cccc4c3C(=O)N(C3CCC(=O)NC3=O)C4=O)c(F)c2)CC1 (stereo not drawn)	SWI/SNF-related matrix-associated actin-dependent regulator of chromatin subfamily A member 2 (SMARCA2, Homo sapiens, UniProt P51531)	protein level	degrader	western blot	DC50	64 nM
CSc1cccc(C(=O)N[C@@H](CCC(=O)O)C(=O)N[C@@H](Cc2ccc3ccccc3c2)C(=O)N[C@@H](CC(C)C)C(=O)NC2CC2c2ccccc2)c1 (stereo partly drawn)	APC	ligand displacement	–	FP	IC50	52.5 µM
COc1ccc(CC2NCCc3c2[nH]c2ccc(C)cc32)c(Cl)c1OC (stereo not drawn)	HTR1E	G protein activation	agonist	BRET	EC50	2.43 µM
COC(=O)[C@]12CCC(C)(C)C[C@H]1[C@H]1C(=O)C=C3[C@@]4(C)C=C(C#N)C(=O)C(C)(C)[C@@H]4CC[C@@]3(C)[C@]1(C)CC2	Epidermal growth factor receptor (EGFR, Homo sapiens, UniProt P00533)	binding	–	MST	Kd	79000 nM
CCCCCCCC/C=C\CCCCCCCC(=O)O	Myoglobin (MB, Homo sapiens, UniProt P02144)	binding	–	absorbance	Kd	240 nM
Cc1cc(C(=O)N[C@@H](CCC(=O)O)C(=O)N[C@@H](Cc2ccc3ccccc3c2)C(=O)N[C@@H](CC(C)C)C(=O)NC2CC2c2ccccc2)ccn1 (stereo partly drawn)	APC	ligand displacement	–	FP	IC50	40.7 µM
CC1=NN(/C(=N/c2nnc(C)s2)Nc2ccc(C)c(C)c2)C(c2ccsc2)S1 (stereo not drawn)	AVPR2	cAMP	positive allosteric modulator	–	EC50	> 50 µM
CC(C)C[C@H](NC(=O)[C@H](Cc1ccccc1)NC(=O)[C@H](CCC(=O)O)NC(=O)c1ccncn1)C(=O)NC1CC1c1ccccc1 (stereo partly drawn)	APC	binding	–	SPR	Kd	67000 nM
CC1=NN(/C(=N\c2ccc(C)cc2)Nc2nnc(C)s2)C(c2ccc(C)cc2)S1 (stereo not drawn)	AVPR2	cAMP	positive allosteric modulator	–	EC50	24.2 µM
Cc1cc(C(C)(C)C)c(O)c(C)c1CC1=NCCN1	HTR1E	G protein activation	agonist	BRET	EC50	0.516 µM
CC(C)C[C@H](NC(=O)[C@H](Cc1ccc2ccccc2c1)NC(=O)[C@H](CCC(=O)O)NC(=O)c1cccc(Br)c1)C(=O)NC1CC1c1ccccc1 (stereo partly drawn)	APC	ligand displacement	–	FP	IC50	11.2 µM
CN(C)c1ncnc2c1ncn2[C@@H]1O[C@H](CO)[C@@H](O)[C@H]1O	Adenosine receptor A3 (ADORA3, Homo sapiens, UniProt P0DMS8, L264Q)	G protein activation	agonist	–	EC50	3.5 µM
CN1CCC(=C2c3ccccc3Sc3ccccc32)CC1	HTR1E	G protein activation	agonist	BRET	EC50	0.33 µM
CSc1ncc(Br)c(C(=O)N[C@@H](CCC(=O)O)C(=O)N[C@@H](Cc2ccc3ccccc3c2)C(=O)N[C@@H](CC(C)C)C(=O)N[C@@H]2C[C@H]2c2ccccc2)n1	APC	binding	–	SPR	Kd	230 nM
CN1CCc2cc(Cl)c(O)cc2[C@@H](c2ccccc2)C1	HTR1E	G protein activation	agonist	BRET	EC50	3.9 µM
CC(C)C[C@H](NC(=O)[C@H](Cc1ccc2ccccc2c1)NC(=O)[C@H](CCC(=O)O)NC(=O)c1ccncn1)C(=O)NC1CC1c1ccccc1 (stereo partly drawn)	APC	binding	–	SPR	Kd	2300 nM
